According to ChEMBL document CHEMBL1142581, “Resveratrol derivatives from the roots of Vitis thunbergii” (J Nat Prod, 2005):

Columns and labels:
[1] = Antiplatelet activity against citreated rabbit platelet assessed as arachidonic acid-induced platelet aggregation; type: functional, cell-based; conditions: Oryctolagus cuniculus
Method in brief: (§1)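 Washed platelets from fresh rabbit blood, preincubated 2 min at 37 °C with various compound concentrations or 0.5% DMSO (control), then challenged with arachidonic acid or U46619. Turbidimetric aggregation: platelet suspension set as 0% and platelet-free Tyrode solution as 100%. Inhibition % = [1 − sample/control aggregation] × 100. IC50 reported as mean ± SD (n=4).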

[2] = Antiplatelet activity against citreated rabbit platelet assessed as inhibition of 9,11-dideoxy-11 alpha, 9 alpha epoxy-methanoprostaglandin F2alpha-induced platelet aggregation; type: functional, cell-based; conditions: Oryctolagus cuniculus; method in brief: as §1
[3] = Antioxidant activity assessed as ABTS radical scavenging activity; type: functional
Method in brief: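 ABTS radical cation generated from 7.5 mM ABTS with 2.5 mM […], then diluted. Various concentrations of vehicle, test agents or Trolox (positive control) were mixed with an equal volume of the diluted radical solution for 6 min. Remaining radical was read as absorbance at 734 nm. EC50 calculated, mean ± SD (n=6).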

| Structure (SMILES) | IC50 [1] | IC50 [2] | EC50 [3] |
| --- | --- | --- | --- |
| Oc1ccc([C@H]2Oc3cc(O)cc(/C=C/c4ccc5c(c4)[C@H](c4cc(O)cc6c4[C@H](c4cc(O)cc(O)c4)[C@@H](c4ccc(O)cc4)O6)[C@H](c4ccc(O)cc4)O5)c3[C@@H]2c2cc(O)cc(O)c2)cc1 | 5.7 µM | 3.9 µM | 4.8 µM |
| CC(=O)Oc1ccccc1C(=O)O [ASPIRIN] | 32.7 µM | – | – |
| Oc1ccc(/C=C/c2cc(O)cc3c2[C@@H](c2cc(O)cc4c2[C@H](c2cc(O)cc5c2[C@@H](c2cc(O)cc(O)c2)[C@H](c2ccc(O)cc2)O5)[C@@H](c2ccc(O)cc2)O4)[C@H](c2ccc(O)cc2)O3)cc1 [MIYABENOL A] | 9 µM | 7.5 µM | 6.6 µM |
| Cc1c(C)c2c(c(C)c1O)CCC(C)(C(=O)O)O2 (centres undefined) [TROLOX] | – | – | 28.4 µM |
| Oc1ccc([C@H]2c3c(O)cc(O)cc3[C@H]3c4c(cc(O)cc4[C@@H]2c2cc(/C=C/c4cc(O)cc5c4[C@H](c4cc(O)cc(O)c4)[C@@H](c4ccc(O)cc4)O5)ccc2O)O[C@@H]3c2ccc(O)cc2)cc1 [VITISIN A] | 10.3 µM | 13.3 µM | 13.8 µM |

Results, then the compound that gave them:

| IC50 [1] | IC50 [2] | EC50 [3] | Structure (SMILES) |
| --- | --- | --- | --- |
| 7 µM | 3.1 µM | 4.4 µM | O=Cc1ccc2c(c1)C(c1cc(O)cc3c1[C@H](c1cc(O)cc(O)c1)[C@@H](c1ccc(O)cc1)O3)[C@H](c1ccc(O)cc1)O2 (some centres undefined) |
| > 100 µM | > 100 µM | 2.8 µM | Oc1ccc(/C=C/c2cc(O)cc3c2[C@H](c2cc(O)cc(O)c2)[C@@H](c2ccc(O)cc2)O3)cc1 |
| 8.1 µM | 5.9 µM | 5.4 µM | Oc1ccc([C@@H]2c3c(O)cc4c5c3[C@@H]([C@@H](c3ccc(O)cc3)c3c(O)cc(O)cc3[C@@H]5[C@@H](c3ccc(O)cc3)O4)[C@H]2c2cc(O)cc(O)c2)cc1 [AMPELOPSIN C] |
| > 100 µM | 7.8 µM | 3.6 µM | O=Cc1ccc(O)c([C@H]2c3cc(O)cc4c3[C@H](c3cc(O)cc(O)c3[C@@H]2c2ccc(O)cc2)[C@@H](c2ccc(O)cc2)O4)c1 [VITISINOL B] |
| 13.4 µM | 10.5 µM | 4.5 µM | O=C1C=C(/C=C/c2ccc(O)cc2)C[C@@H](c2cc(O)cc(O)c2)[C@H](c2ccc(O)cc2)C1 [VITISINOL C] |
| 15 µM | 5.7 µM | 4.1 µM | O=C1C=C(/C=C/c2ccc(O)cc2)[C@H]2C(=O)[C@@H]1[C@H](c1ccc(O)cc1)[C@H]2c1cc(O)cc(O)c1 [VITISINOL D] |
